The test system of assay [1] is Quadruplex DNA [UNDEFINED MUTATION]. In words: Binding affinity to telomeric Htg24 G-quadruplex DNA G16T mutant (unknown origin) assessed as negative fluorescence signal at 5 uM under pH condition 7.4 by fluorescence titration analysis. It is filed as nucleic-acid assay. The conditions noted are these: Homo sapiens. In short, it runs like this:
(§1)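 Ligand 5 μM mixed with wild-type or point-mutant Htg24 in Tris-HCl buffer with 60 mM KCl; signal change calculated as (F mutant − F wild type)/F wild type.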

Assay [2] concerns U-87 MG. Put plainly: Antiproliferative activity against human U87 cells assessed as reduction in cell viability […] by MTT assay. Format: functional, cell-based, U-87MG ATCC. A general note: Tetrazolium dyes change colour on reduction, which living cells bring about.
Assay [3] has as its target Quadruplex DNA. Put plainly: Binding affinity to c-myc promoter G-quadruplex DNA Pu27 (unknown origin) assessed as dissociation constant by isothermal titration calorimetric analysis. Format: nucleic-acid assay. The procedure, abridged: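 ITC at 25 °C: DNA preannealed at 95 °C for 5 min, cooled and held at 4 °C overnight, in 25 mM KH2PO4, 60 mM KCl, pH 7.4, 0.5% DMSO. DNA 10 μM in cell, ligand 500 μM in syringe; 19 injections of 4 s, 150 s apart, 750 rpm stirring; blank heat subtracted before model fitting.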

Assay [4] deals with HeLa. In words: Effect on telomere length in human HeLa cells assessed as reduction of telomere length incubated for 18 days by qRT-PCR analysis. It is filed as functional, cell-based. To be noted: dose 0.5-4 µM, time 18.0 day. In short, it runs like this:
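HeLa cells were treated with graded compound concentrations (0–4 μM) for 18 days. Genomic DNA was isolated by proteinase K digestion and phenol/chloroform extraction. Relative telomere length was measured by qPCR against hRPLPO using the ΔΔCt method; three independent experiments.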

The test system of assay [5] is Quadruplex DNA [UNDEFINED MUTATION]. In words: Binding affinity to telomeric Htg24 G-quadruplex DNA G17C mutant (unknown origin) assessed as negative fluorescence signal at 5 uM under pH condition 7.4 by fluorescence titration analysis. The conditions noted are these: Homo sapiens. Format: nucleic-acid assay. In short, it runs like this: as §1
The test system is the same in assay [6]. In words: Binding affinity to telomeric Htg24 G-quadruplex DNA G3A mutant (unknown origin) assessed as negative fluorescence signal at 5 uM under pH condition 7.4 by fluorescence titration analysis. The conditions noted are these: Homo sapiens. It is filed as nucleic-acid assay. The procedure, abridged: (§2)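 Ligand held at 5 μM and mixed with each Htg24 point mutant in Tris-HCl buffer containing 60 mM KCl, pH 7.4. Fluorescence was read, and the signal change was computed as (F mutant − F wild type)/F wild type.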

Assay [7] deals with Quadruplex DNA. In words: Binding affinity to telomeric Htg24 G-quadruplex DNA (unknown origin) assessed as stroke shift under at 480 to 483 nm at pH 7.4 by spectrophotometric method.
The subject of assay [8] is Quadruplex DNA [UNDEFINED MUTATION]. In words: Binding affinity to telomeric Htg24 G-quadruplex DNA G22A mutant (unknown origin) assessed as negative fluorescence signal at 5 uM under pH condition 7.4 by fluorescence titration analysis. To be noted: Homo sapiens. Format: nucleic-acid assay. In short, it runs like this: as §2
For assay [9], the system named is 16HBE14o-. In words: Cytotoxicity against human 16HBE14o- cells assessed as cell viability incubated for 48 hrs by MTT assay. Format: cell-based. To be noted: 36 h, in the assay text read “36 hrs” for “48 hrs”. In short, it runs like this:
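Cells were plated and grown 48 h at 37 °C, 5% CO2, in DMEM with 10% FBS. They were then given graded ligand concentrations for 36 h and treated with MTT (5 mg/ml) for 4 h in the dark. Formazan was dissolved in DMSO and absorbance read at 577 nm. IC50 was taken from a sigmoidal dose–response fit; three independent experiments.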

Assay [10] has as its system Quadruplex DNA [UNDEFINED MUTATION]. Put plainly: Effect on confirmation of telomeric Htg24 G-quadruplex DNA G16C mutant (unknown origin) assessed as parallel topology at 5 uM at pH 7.4 by circular dichroism analysis. It is filed as nucleic-acid assay. The conditions noted are these: Homo sapiens. The procedure, abridged: (§3)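 CD spectra recorded on G4-DNA and ligand, each at 5 μM, in 10 mM Tris-HCl, pH 7.4, with 60 mM KCl. Scan range 220–340 nm in a 1 mm quartz cuvette, 1 nm bandwidth and step, 0.5 s/point. Each spectrum is the average of three scans.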
(Circular dichroism is widely used to follow secondary structure.)

Assay [11] has the same test system. In words: Binding affinity to telomeric Htg24 G-quadruplex DNA G15T mutant (unknown origin) assessed as fluorescence signal at 5 uM under pH condition 7.4 by fluorescence titration analysis. To be noted: Homo sapiens. It is filed as nucleic-acid assay.
Assay [12] shares this test system. In words: Effect on confirmation of telomeric Htg24 G-quadruplex DNA G22C mutant (unknown origin) assessed as hybrid topology at 5 uM at pH 7.4 by circular dichroism analysis. To be noted: Homo sapiens. It is filed as nucleic-acid assay. The procedure, abridged:
as §3

The test system is the same in assay [13]. Put plainly: Effect on confirmation of telomeric Htg24 G-quadruplex DNA T12G mutant (unknown origin) assessed as hybrid topology at 5 uM at pH 7.4 by circular dichroism analysis. It is filed as nucleic-acid assay. To be noted: Homo sapiens. In short, it runs like this:
as §3

The test system is the same in assay [14]. Put plainly: Binding affinity to telomeric Htg24 G-quadruplex DNA G22C mutant (unknown origin) assessed as negative fluorescence signal at 5 uM under pH condition 7.4 by fluorescence titration analysis. The conditions noted are these: Homo sapiens. It is filed as nucleic-acid assay. The procedure, abridged:
as §2

The subject of assay [15] is Quadruplex DNA. In words: Binding affinity to G4 quadruplex DNA in human U87 cells assessed as increase in BG4-induced fluorescence signal at 5 uM incubated for 30 mins by immunofluorescence based confocal microscopic analysis. Format: cell-based. In short, it runs like this: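 U87 cells fixed in 4% paraformaldehyde for 15 min, permeabilized with 0.1% Triton X-100 at 37 °C for 30 min, blocked with 5% goat serum for 3 h. BG4 antibody 3 h at 37 °C, then DyLight 405 anti-mouse IgG 3 h at 37 °C, then ligand 5 μM for 30 min. Confocal imaging for co-localization.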

In assay [16] the test system is HeLa. Put plainly: Downregulation of hTERT mRNA expression in human HeLa cells at 5 to 20 uM by qRT-PCR analysis. Format: functional, cell-based. The conditions noted are these: dose 5-20 µM. In short, it runs like this:
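HeLa cells were treated with graded compound concentrations, then incubated 36 h. RNA was extracted with Trizol/chloroform, reverse transcribed and quantified by qRT-PCR. GAPDH served as internal control, with relative expression by the ΔΔCt method; three independent experiments, mean ± SD.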
Background: Real-time PCR tracks product formation cycle by cycle.

Assay [17] deals with Quadruplex DNA [UNDEFINED MUTATION]. Put plainly: Binding affinity to telomeric Htg24 G-quadruplex DNA G3C mutant (unknown origin) assessed as negative fluorescence signal at 5 uM under pH condition 7.4 by fluorescence titration analysis. It is filed as nucleic-acid assay. The conditions noted are these: Homo sapiens. The procedure, abridged: as §2
For assay [18] the test system is unchanged. Put plainly: Effect on confirmation of telomeric Htg24 G-quadruplex DNA G16T mutant (unknown origin) assessed as parallel topology at 5 uM at pH 7.4 by circular dichroism analysis. Format: nucleic-acid assay. The conditions noted are these: Homo sapiens. The procedure, abridged: as §3
Assay [19] shares this test system. Put plainly: Binding affinity to telomeric Htg24 G-quadruplex DNA G21A mutant (unknown origin) assessed as strong fluorescence signal at 5 uM under pH condition 7.4 by fluorescence titration analysis. Format: nucleic-acid assay. To be noted: Homo sapiens. The procedure, abridged: as §1
Assay [20] shares this test system. Put plainly: Binding affinity to telomeric Htg24 G-quadruplex DNA G23A mutant (unknown origin) assessed as fluorescence signal at 5 uM under pH condition 7.4 by fluorescence titration analysis. Format: nucleic-acid assay. The conditions noted are these: Homo sapiens. The procedure, abridged: as §2
Assay [21] shares this test system. Put plainly: Effect on confirmation of telomeric Htg24 G-quadruplex DNA A20G mutant (unknown origin) assessed as hybrid topology at 5 uM at pH 7.4 by circular dichroism analysis. It is filed as nucleic-acid assay. To be noted: Homo sapiens. In short, it runs like this:
as §3

For assay [22] the test system is unchanged. Put plainly: Binding affinity to telomeric Htg24 G-quadruplex DNA G16A mutant (unknown origin) assessed as negative fluorescence signal at 5 uM under pH condition 7.4 by fluorescence titration analysis. It is filed as nucleic-acid assay. To be noted: Homo sapiens. The procedure, abridged: as §1
Assay [23] shares this test system. Put plainly: Binding affinity to telomeric Htg24 G-quadruplex DNA G21C mutant (unknown origin) assessed as strong fluorescence signal at 5 uM under pH condition 7.4 by fluorescence titration analysis. It is filed as nucleic-acid assay. To be noted: Homo sapiens. In short, it runs like this: as §1
The subject of assay [24] is Quadruplex DNA. In words: Binding affinity to telomeric Htg24 G-quadruplex DNA (unknown origin) assessed as decrease in peak intensity at guanine base G15 at 5 uM under pH condition 7.4 by spectrophotometric titration analysis. Format: nucleic-acid assay.

The values that follow come from ChEMBL document CHEMBL4834396, “Molecular Recognition and Imaging of Human Telomeric G-Quadruplex DNA in Live Cells: A Systematic Advancement of Thiazole Orange Scaffold To Enhance Binding Specificity and Inhibition of Gene Expression” (J Med Chem, 2021).

For orientation: IC50 means the midpoint of a concentration-inhibition curve. For orientation: Kd means the concentration at which binding is half-saturated.

Activity calls are given as the source filed them. No cut-off for these calls is given here.

As to `CN(C)c1ccc(/C=C/c2cc(/C=C3\Sc4ccccc4N3CCCN3CCOCC3)c3ccccc3[n+]2C)cc1.[I-]`, the outcome in assay [1], in [5], in [6], in assay [8], in assay [10] and in assay [12] was Active. Further, the result in assay [13], in assay [14], in assay [15], in assay [16], in assay [17] and in assay [18] was Active. The outcome in assay [19], in [21], in [22], in [23] and in assay [24] was Active. Further, the IC50 is 15.2 µM in assay [2] and 52.3 µM in assay [9]. Moreover, in [3], the Kd is 3.27 µM. Besides, the Activity result in [4] is “Dose-Dependent Effect”; in assay [7], 162 nm. Further, the result in [11] and in assay [20] was inactive.
